# Measurements: ChEMBL document CHEMBL1124104, “(Acyloxy)benzophenones and (acyloxy)-4-pyrones. A new class of inhibitors of human neutrophil elastase” (J Med Chem, 1988)
# pIC50: −log10 of the molar value.
# Tests used:
# [1] = target: T1, Neutrophil elastase (Homo sapiens, UniProt P08246); test: Inhibitory activity against human leukocyte elastase at 10e-6 M
# T1 sequence (P08246 whole entry): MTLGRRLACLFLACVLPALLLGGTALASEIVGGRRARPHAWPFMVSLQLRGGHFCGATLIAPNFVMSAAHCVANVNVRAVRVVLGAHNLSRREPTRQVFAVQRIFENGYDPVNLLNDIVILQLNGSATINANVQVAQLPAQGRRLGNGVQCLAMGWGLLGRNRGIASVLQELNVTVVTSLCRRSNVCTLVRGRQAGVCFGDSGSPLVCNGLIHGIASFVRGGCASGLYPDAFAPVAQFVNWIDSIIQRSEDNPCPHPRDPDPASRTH
# [2] = target: T1, Neutrophil elastase; test: (§1) Inhibitory activity against human leukocyte elastase at 10e-4 M
# Procedure, shortened: (§2)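 HLE activity followed as rise in absorbance at 410 nm from nitroanilide release; substrate (methoxysuccinyl)Ala-Ala-Pro-Val nitroanilide at 10⁻⁴ M. Run in 0.2 M Tris, pH 8.0, 30 °C. Inhibitors and substrate dissolved in DMSO, which made up 10% of the final medium. Enzyme titrated to give 0.12 OD unit/min per 10 mm path.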
# [3] = target: T1, Neutrophil elastase; test: Inhibitory activity against human leukocyte elastase at 10e-7 M
# [4] = target: T1, Neutrophil elastase; test: Inhibitory activity against human leukocyte elastase at 10e-9 M; procedure, shortened: as §2
# [5] = target: T2, Neutrophil elastase (Homo sapiens) (UniProt P08246); test: Inhibitory activity against [14C]elastin hydrolysis at 3 uM concentration and 1h.
# T2 sequence (whole entry): T1 sequence (P08246 whole entry)
# Procedure, shortened: (§3)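 Elastase digestion of [¹⁴C]elastin, quantitated by radiolabel release (method of Bielefeld et al.). Substrate, inhibitor and elastase were all present for the whole run, and % inhibition was read at 1, 2 and 3 h.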
# [6] = target: T2, Neutrophil elastase (Homo sapiens); test: Inhibitory activity against [14C]elastin hydrolysis at 3 uM concentration and 2 hr.; procedure, shortened: as §3
# [7] = target: T2, Neutrophil elastase (Homo sapiens); test: Inhibitory activity against [14C]-Elastin hydrolysis at 3 uM concentration and 3h.; procedure, shortened: as §3
# [8] = target: T2, Neutrophil elastase (Homo sapiens); test: Inhibitory activity against [14C]elastin hydrolysis at 1 uM concentration and 1h.; procedure, shortened: as §3
# [9] = target: T2, Neutrophil elastase (Homo sapiens); test: Inhibitory activity against [14C]elastin hydrolysis at 1 uM concentration and 2 hr.; procedure, shortened: as §3
# [10] = target: T2, Neutrophil elastase (Homo sapiens); test: Inhibitory activity against [14C]elastin hydrolysis at 2 uM concentration and 1h.; procedure, shortened: as §3
# [11] = target: T2, Neutrophil elastase (Homo sapiens); test: Inhibitory activity against [14C]-Elastin hydrolysis at 2 uM concentration and 2 hr.; procedure, shortened: as §3
# [12] = target: T2, Neutrophil elastase (Homo sapiens); test: Inhibitory activity against [14C]-Elastin hydrolysis at 2 uM concentration and 3h.; procedure, shortened: as §3
# [13] = Inhibitory activity against Hog pancreatic elastase; IA = Inactive at 10e-5 M; design: species or system Sus scrofa
# [14] = Inhibitory activity against pancreatic elastase; IA = Inactive at 10e-5 M
# [15] = target: T2, Neutrophil elastase (Homo sapiens); test: as §1; procedure, shortened: as §2
# [16] = target: T2, Neutrophil elastase (Homo sapiens); test: Inhibitory activity against [14C]elastin hydrolysis at 4 uM concentration and 1h.; procedure, shortened: as §3
# [17] = target: T2, Neutrophil elastase (Homo sapiens); test: Inhibitory activity against [14C]elastin hydrolysis at 4 uM concentration and 2 hr.; procedure, shortened: as §3
# [18] = target: T2, Neutrophil elastase (Homo sapiens); test: Inhibitory activity against [14C]elastin hydrolysis at 4 uM concentration and 3h.; procedure, shortened: as §3
# [19] = target: T1, Neutrophil elastase; test: Inhibitory activity against human leukocyte elastase at 10e-5 M; procedure, shortened: as §2
# [20] = target: T2, Neutrophil elastase (Homo sapiens); test: Inhibitory activity against [14C]-Elastin hydrolysis at 0.5 uM concentration and 2 hr.; procedure, shortened: as §3
# [21] = target: T2, Neutrophil elastase (Homo sapiens); test: Inhibitory activity against [14C]elastin hydrolysis at 0.5 uM concentration and 3h.; procedure, shortened: as §3
# [22] = target: T2, Neutrophil elastase (Homo sapiens); test: Inhibitory activity against [14C]elastin hydrolysis at 1 uM concentration and 3h.; procedure, shortened: as §3
# [23] = target: T2, Neutrophil elastase (Homo sapiens); test: Inhibitory activity against [14C]elastin hydrolysis at 0.5 uM concentration and 1h.; procedure, shortened: as §3
# [24] = Inhibitory activity against Hog pancreatic elastase;IA = Inactive at 10e-5 M; design: species or system Sus scrofa
# [25] = target: T1, Neutrophil elastase; test: Inhibitory activity against human leukocyte elastase; No inhibition at 1x10E-2 M; procedure, shortened: as §2
# [26] = target: T1, Neutrophil elastase; test: Inhibitory activity against human leukocyte elastase at 10e-8 M
smiles,measurement,setting,value
CC(C)(C)C(=O)Oc1ccc(C(OC(=O)CCC(=O)O)c2ccc(OC(=O)C(C)(C)C)cc2)cc1,pIC50,[1],5.52
CCCCCCCCCCCCCCCC(=O)OCc1cc(=O)c(O)co1,pIC50,[2],4.00
CC(C)(C)C(=O)Oc1ccc(S(=O)(=O)c2ccc(O)cc2)cc1,pIC50,[3],5.74
CCCCCCCC/C=C/CCCCCCCCCC(=O)OCc1cc(=O)c(OC(=O)C(C)(C)C)co1,pIC50,[3],6.68
C=C(C)C(=O)Oc1ccc(C(=O)c2ccccc2)cc1,pIC50,[4],5.72
CC(C)(C)C(=O)Oc1ccc(C(=O)c2ccccc2)c(OC(=O)C(C)(C)C)c1,inhibition,[5],62%
same,inhibition,[6],32%
same,inhibition,[7],10%
same,inhibition,[8],14%
same,inhibition,[9],10%
same,inhibition,[10],36%
same,inhibition,[11],12%
same,inhibition,[12],9%
CCC(=O)Oc1ccc(C(=O)c2ccccc2)cc1,pIC50,[1],5.21
O=C(c1ccccc1)c1ccc(OC(=O)C2CC2)cc1,pIC50,[1],5.85
CC(C)(C)C(=O)Oc1ccc(C(=O)OCc2cc(=O)c(OC(=O)C(C)(C)C)co2)cc1,pIC50,[3],6.70
same,IC50,[13],Not Active
same,IC50,[14],Not Active
CC(C)(C)C(=O)Oc1ccc(C(=O)c2ccc(Cl)cc2)cc1,pIC50,[3],6.85
CCCCCCCC/C=C/CCCCCCCC(=O)OCc1cc(=O)c(OC(=O)C(C)(C)C)co1,pIC50,[3],6.52
CC(C)(C)C(=O)Oc1ccc(C(=O)c2ccc(O)cc2)cc1,pIC50,[1],5.57
CC(C)(C)C(=O)Oc1ccc(Cc2ccc(OC(=O)C(C)(C)C)cc2)cc1,pIC50,[3],6.34
CCCCCCCCCCCCCCCCCCCC(=O)OCc1cc(=O)c(OC(=O)C(C)(C)C)co1,pIC50,[3],6.89
O=c1cc(COC2CCOCC2)occ1OC(=O)[C@]12C[C@H]3C[C@H](C[C@H](C3)C1)C2,inhibition,[15],33%
CCCCCCCCCCCCC(C)(C)C(=O)OCc1cc(=O)c(OC(=O)C(C)(C)C)co1,pIC50,[3],6.22
CCCCCCCCCCCCCCCC(=O)OCc1cc(=O)c(OC(=O)C(C)(C)C)co1,pIC50,[3],6.96
CCCCCCCC/C=C/CCCCCCCCCCCC(=O)OCc1cc(=O)c(OC(=O)C(C)(C)C)co1,inhibition,[5],74%
same,inhibition,[6],46%
same,inhibition,[7],32%
same,inhibition,[16],77%
same,inhibition,[17],50%
same,inhibition,[18],22%
same,pIC50,[3],6.80
same,inhibition,[10],61%
same,inhibition,[11],33%
same,inhibition,[12],13%
O=C(c1ccccc1)c1ccc(OC(=O)C2CCCCC2)cc1,pIC50,[19],4.70
CC(C)(C)C(=O)Oc1ccc(C(=O)c2ccc(OC(=O)C(C)(C)C)cc2OC(=O)C(C)(C)C)cc1,inhibition,[20],19%
same,inhibition,[21],6%
same,inhibition,[8],45%
same,inhibition,[9],63%
same,inhibition,[22],47%
same,inhibition,[10],81%
same,inhibition,[11],81%
same,inhibition,[12],76%
same,inhibition,[23],20%
CC(CO)Cc1cc(C(=O)c2ccccc2)ccc1OC(=O)C(C)(C)C (stereo not given),pIC50,[1],5.82
CCCCCCC/C=C/CCCCCCCCC(=O)Oc1coc(COC(=O)CCCCCCC/C=C/CCCCCCCC)cc1=O,pIC50,[1],5.21
CCCCCCCCCCCCCCCCCC(=O)OCc1cc(=O)c(OC(=O)C(C)(C)C)co1,IC50,[24],Not Active
same,inhibition,[5],67%
same,inhibition,[6],39%
same,inhibition,[7],13%
same,inhibition,[16],79%
same,inhibition,[17],53%
same,inhibition,[18],21%
same,pIC50,[3],7.00
same,inhibition,[10],57%
same,inhibition,[11],21%
same,inhibition,[12],9%
same,IC50,[14],Not Active
CC(C)(C)C(=O)Oc1ccccc1C(=O)c1ccccc1OC(=O)C(C)(C)C,pIC50,[1],5.10
CCCCCCCC/C=C/CCCCCCCC(=O)OCc1cc(=O)c(OC(=O)[C@]23C[C@H]4C[C@H](C[C@H](C4)C2)C3)co1,pIC50,[19],4.10
CC1Cc2cc(C(=O)c3ccccc3)ccc2OC1=O (stereo not given),IC50,[25],No inhibition
CC(C)(C)C(=O)Oc1ccccc1C(=O)OCc1cc(=O)c(OC(=O)C(C)(C)C)co1,pIC50,[1],5.27
CC(C=O)Cc1cc(C(=O)c2ccccc2)ccc1OC(=O)C(C)(C)C (stereo not given),pIC50,[3],6.10
CCCCCC/C=C/CCCCCCCC(=O)OCc1cc(=O)c(OC(=O)C(C)(C)C)co1,pIC50,[3],6.89
same,IC50,[13],Not Active
same,IC50,[14],Not Active
O=C1CCc2cc(C(=O)c3ccccc3)ccc2O1,IC50,[25],No inhibition
CC(C(=O)O)c1cc(C(=O)c2ccccc2)ccc1OC(=O)C(C)(C)C (stereo not given),pIC50,[19],4.92
CC(C)(C)C(=O)Oc1ccc(Oc2ccc(OC(=O)C(C)(C)C)cc2)cc1,pIC50,[3],6.35
CC(C)(C)C(=O)OCc1cc(=O)c(OC(=O)C(C)(C)C)co1,pIC50,[19],4.44
Cc1cc(C)c(C(=O)OCc2cc(=O)c(OC(=O)C(C)(C)C)co2)c(C)c1,pIC50,[1],5.08
CC(C)(C)C(=O)Oc1ccc(S(=O)(=O)c2ccc(OC(=O)C(C)(C)C)cc2)cc1,inhibition,[5],56%
same,inhibition,[6],40%
same,inhibition,[7],29%
same,inhibition,[8],29%
same,inhibition,[9],14%
same,inhibition,[10],39%
same,inhibition,[11],29%
same,inhibition,[12],8%
CC1(C)C(=O)Oc2ccc(C(=O)c3ccccc3)cc21,IC50,[25],No inhibition
CC(C)(C)C(=O)Oc1coc(COC(=O)c2ccc(-c3ccccc3)cc2)cc1=O,pIC50,[1],5.72
C=C(C)Cc1cc(C(=O)c2ccccc2)ccc1OC(=O)C(C)(C)C,pIC50,[3],6.07
CC(C)(C)C(=O)Oc1ccccc1C(=O)c1ccccc1,pIC50,[3],5.00
CC(C)(C)C(=O)Oc1coc(COC(c2ccccc2)(c2ccccc2)c2ccccc2)cc1=O,pIC50,[1],6.00
CC(=O)Oc1ccc(C(=O)c2ccccc2)cc1,pIC50,[19],4.80
CC1(C)Cc2cc(C(=O)c3ccccc3)ccc2OC1=O,IC50,[25],No inhibition
CCCCCCCCCCCCCCCCCC(=O)OCc1cc(=O)c(OC(=O)C(C)C)co1,pIC50,[26],7.14
CC(C)(C)C(=O)Oc1ccc(C(O)c2ccc(OC(=O)C(C)(C)C)cc2)cc1,pIC50,[1],5.82
CC1C(=O)Oc2ccc(C(=O)c3ccccc3)cc21 (stereo not given),IC50,[25],No inhibition
CC(=O)NC(C)(C)C(=O)Oc1ccc(C(=O)c2ccccc2)cc1,pIC50,[19],4.72
CC(C)(C)C(=O)Oc1coc(COC2CCOCC2)cc1=O,pIC50,[19],4.37
CCCCCCCCCCCCCCCCCCCC(=O)OCc1cc(=O)c(O)co1,pIC50,[3],5.05
CC(C)(C)C(=O)Oc1cc(C(=O)OCc2cc(=O)c(OC(=O)C(C)(C)C)co2)cc(OC(=O)C(C)(C)C)c1OC(=O)C(C)(C)C,inhibition,[5],71%
same,inhibition,[6],67%
same,inhibition,[7],31%
same,inhibition,[8],39%
same,inhibition,[9],15%
same,inhibition,[22],3%
same,pIC50,[3],7.00
same,inhibition,[10],58%
same,inhibition,[11],44%
same,inhibition,[12],5%
CCC(C)CC(=O)Oc1ccc(C(=O)c2ccc(OC(=O)CC(C)CC)cc2OC(=O)CC(C)CC)c(OC(=O)CC(C)CC)c1 (stereo not given),pIC50,[1],5.82
